Converted amounts (≈) assume the structure as drawn.
What was measured:
[1] = test system: Moraxella catarrhalis; experiment: Antibacterial activity against Moraxella catarrhalis ATCC 23246 after 20 to 22 hrs by broth microdilution method; type: functional
Method in brief: (§1)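 CLSI broth microdilution MIC. Twofold compound dilutions spanned 128-0.5 µg/mL, with azithromycin as comparator. Streptococci were grown on Columbia agar with 5% sheep blood, and their broth used 5% horse serum instead of lysed blood. H. influenzae was grown on Mueller-Hinton chocolate agar and staphylococci on Mueller-Hinton agar. Direct colony suspension gave 5x10⁴ CFU/well. Plates were read visually after 20-22 h at 37°C in ambient air.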

[2] = test system: HepG2; experiment: Cytotoxicity against human HepG2 cells assessed as NADH level after overnight incubation by MTS assay; type: cell-based
Method in brief: (§2)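 Cells were maintained in RPMI 1640 with 10% FBS at 37°C under 5% CO₂. Compounds were twofold serially diluted across 100-0.2 µM, and 5x10⁴ cells/well were added and incubated overnight at 37°C, 5% CO₂. MTS reagent was then added for 1 h under the same conditions, and absorbance was read at 490 nm.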

[3] = test system: Streptococcus pyogenes; experiment: Antibacterial activity against Streptococcus pyogenes ATCC 700294 after 20 to 22 hrs by broth microdilution method; type: functional; details: M1 GAS; method in brief: as §1
[4] = test system: Haemophilus influenzae; experiment: Antibacterial activity against Haemophilus influenzae ATCC 49247 after 20 to 22 hrs by broth microdilution method; type: functional; method in brief: as §1
[5] = test system: Streptococcus pneumoniae; experiment: Antibacterial activity against Streptococcus pneumoniae ATCC 49619 after 20 to 22 hrs by broth microdilution method; type: functional; method in brief: as §1
[6] = test system: Staphylococcus aureus; experiment: Antibacterial activity against Staphylococcus aureus ATCC 29213 after 20 to 22 hrs by broth microdilution method; type: functional; method in brief: as §1
[7] = test system: Escherichia coli; experiment: Antibacterial activity against Escherichia coli ATCC 25922 after 20 to 22 hrs by broth microdilution method; type: functional; method in brief: as §1
[8] = test system: Jurkat; experiment: Cytotoxicity against human Jurkat T cells assessed as NADH level after overnight incubation by MTS assay; type: cell-based; method in brief: as §2

| Structure (SMILES) | MIC [1] | IC50 [2] | MIC [3] | MIC [4] | MIC [5] | MIC [6] | MIC [7] | IC50 [8] |
| --- | --- | --- | --- | --- | --- | --- | --- | --- |
| O=c1c2ccccc2oc2cccc(O)c12 | 128 µg/mL (≈ 603 µM) | > 100 µM | > 128 µg/mL | > 128 µg/mL | > 128 µg/mL | > 128 µg/mL | > 128 µg/mL | > 100 µM |
| CC(=O)Oc1cc(OC(C)=O)c2c(=O)c3cccc(OC(C)=O)c3oc2c1 | > 128 µg/mL | > 100 µM | > 128 µg/mL | > 128 µg/mL | > 128 µg/mL | > 128 µg/mL | > 128 µg/mL | 92 µM |
| CC(=O)Oc1ccc2c(=O)c3c(OC(C)=O)cc(OC(C)=O)cc3oc2c1 | 4 µg/mL (≈ 10.8 µM) | > 100 µM | > 128 µg/mL | 128 µg/mL (≈ 346 µM) | > 128 µg/mL | 64 µg/mL (≈ 173 µM) | > 128 µg/mL | > 100 µM |
| CC(=O)Oc1cc(OC(C)=O)c2c(=O)c3c(OC(C)=O)cccc3oc2c1 | 128 µg/mL (≈ 346 µM) | 93 µM | > 128 µg/mL | > 128 µg/mL | > 128 µg/mL | 128 µg/mL (≈ 346 µM) | > 128 µg/mL | 62 µM |
| O=c1c2ccccc2sc2cc(O)cc(O)c12 | 8 µg/mL (≈ 32.8 µM) | > 100 µM | > 128 µg/mL | 16 µg/mL (≈ 65.5 µM) | > 128 µg/mL | 16 µg/mL (≈ 65.5 µM) | > 128 µg/mL | > 100 µM |
| CC(=O)Oc1cc(OC(C)=O)c2c(=O)c3ccccc3sc2c1 | 64 µg/mL (≈ 195 µM) | > 100 µM | > 128 µg/mL | > 128 µg/mL | > 128 µg/mL | > 128 µg/mL | > 128 µg/mL | > 100 µM |
| O=c1c2cc(O)ccc2oc2cc(O)cc(O)c12 | 128 µg/mL (≈ 524 µM) | > 100 µM | > 128 µg/mL | > 128 µg/mL | > 128 µg/mL | 128 µg/mL (≈ 524 µM) | > 128 µg/mL | > 100 µM |
| O=c1c2cccc(O)c2oc2cc(O)cc(O)c12 | 16 µg/mL (≈ 65.5 µM) | > 100 µM | > 128 µg/mL | > 128 µg/mL | > 128 µg/mL | > 128 µg/mL | > 128 µg/mL | > 100 µM |
| O=c1c2ccccc2oc2cc(O)cc(O)c12 | 16 µg/mL (≈ 70.1 µM) | > 100 µM | > 128 µg/mL | 64 µg/mL (≈ 280 µM) | > 128 µg/mL | 64 µg/mL (≈ 280 µM) | > 128 µg/mL | > 100 µM |
| CC(=O)Oc1cccc2oc3ccccc3c(=O)c12 | 128 µg/mL (≈ 503 µM) | > 100 µM | > 128 µg/mL | > 128 µg/mL | > 128 µg/mL | > 128 µg/mL | > 128 µg/mL | 78 µM |
| O=c1c2ccc(O)cc2oc2cccc(O)c12 | 8 µg/mL (≈ 35.1 µM) | 93 µM | > 128 µg/mL | > 128 µg/mL | > 128 µg/mL | 32 µg/mL (≈ 140 µM) | > 128 µg/mL | 75 µM |
| CC(=O)Oc1cc(OC(C)=O)c2c(=O)c3ccccc3oc2c1 | 32 µg/mL (≈ 102 µM) | > 100 µM | > 128 µg/mL | 128 µg/mL (≈ 410 µM) | > 128 µg/mL | 128 µg/mL (≈ 410 µM) | > 128 µg/mL | > 100 µM |
| O=c1c2ccc(O)cc2oc2cc(O)cc(O)c12 | 2 µg/mL (≈ 8.19 µM) | > 100 µM | > 128 µg/mL | 32 µg/mL (≈ 131 µM) | > 128 µg/mL | 64 µg/mL (≈ 262 µM) | > 128 µg/mL | > 100 µM |
| CC(=O)Oc1cc(OC(C)=O)c2c(=O)c3cc(OC(C)=O)ccc3oc2c1 | > 128 µg/mL | > 100 µM | > 128 µg/mL | > 128 µg/mL | > 128 µg/mL | > 128 µg/mL | > 128 µg/mL | > 100 µM |
| O=c1c2c(O)cccc2oc2cc(O)cc(O)c12 | 8 µg/mL (≈ 32.8 µM) | 90 µM | > 128 µg/mL | 16 µg/mL (≈ 65.5 µM) | 128 µg/mL (≈ 524 µM) | 8 µg/mL (≈ 32.8 µM) | > 128 µg/mL | 83 µM |
| CC(=O)Oc1ccc2c(=O)c3c(OC(C)=O)cccc3oc2c1 | 16 µg/mL (≈ 51.2 µM) | 90 µM | > 128 µg/mL | 128 µg/mL (≈ 410 µM) | > 128 µg/mL | 64 µg/mL (≈ 205 µM) | > 128 µg/mL | > 100 µM |
| CC[C@H]1OC(=O)[C@H](C)[C@@H](O[C@H]2C[C@@](C)(OC)[C@@H](O)[C@H](C)O2)[C@H](C)[C@@H](O[C@@H]2O[C@H](C)C[C@H](N(C)C)[C@H]2O)[C@](C)(O)C[C@@H](C)CN(C)[C@H](C)[C@@H](O)[C@]1(C)O [AZITHROMYCIN] | < 0.125 µg/mL | – | < 0.125 µg/mL | 1 µg/mL (≈ 1.34 µM) | < 0.125 µg/mL | 1 µg/mL (≈ 1.34 µM) | 2 µg/mL (≈ 2.67 µM) | – |

Source: ChEMBL document CHEMBL2016547, “An efficient and convenient microwave-assisted chemical synthesis of (thio)xanthones with additional in vitro and in silico characterization” (Bioorg Med Chem, 2012)
